Data taken from ChEMBL document CHEMBL3856193, “Combretastatin A-4 analogues with benzoxazolone scaffold: Synthesis, structure and biological activity” (Eur J Med Chem, 2016).

Assays:
[1] = Growth inhibition of human EAhy926 cells measured after 72 hrs by MTT assay; assay type: functional, cell-based; conditions: EA.hy 926, 72 h
Summary of the method: (§1)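 Cells seeded at 1 x 10^4/100 µL, treated 24 h later with drug diluted from 2 mmol/L DMSO stock (0.01% DMSO final), 72 h incubation. MTT added for 3 h at 37°C, formazan dissolved in 0.1 N HCl/isopropanol, OD read at 550/630 nm. Eight replicates per concentration, mean ± SD. IC50 from curve fitting. Cells kept at 37°C in humidified CO2.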

[2] = Growth inhibition of human K562 cells measured after 72 hrs by MTT assay; assay type: functional, cell-based; conditions: K562, 72 h; summary of the method: as §1
[3] = Growth inhibition of human HepG2 cells measured after 72 hrs by MTT assay; assay type: functional, cell-based; conditions: HepG2, 72 h; summary of the method: as §1
[4] = Solubility of compound in water; assay type: physicochemical; conditions: buffer

| SMILES | IC50 [1] | IC50 [2] | IC50 [3] | solubility [4] |
| --- | --- | --- | --- | --- |
| COc1cc(/C=C\c2cccc3oc(=O)n(C)c23)cc(OC)c1 | 29.4 µM | 11.3 µM | 18 µM |  |
| COc1ccc(/C=C\c2ccc3oc(=O)n(C)c3c2)cc1 | 15.1 µM | 24.2 µM | 48.1 µM |  |
| COc1cc(/C=C\c2cccc3oc(=O)n(C)c23)cc(OC)c1OC | 14.8 µM | 10.1 µM | 19 µM |  |
| COc1ccc(/C=C\c2cccc3c2oc(=O)n3C)cc1OC | > 50 µM | > 50 µM | 30.2 µM |  |
| COc1cc(/C=C\c2cccc3c2oc(=O)n3C)cc(OC)c1OC | 10.3 µM | 0.71 µM | 1.07 µM |  |
| COc1ccc(/C=C\c2cccc3c2oc(=O)n3C)cc1 | > 50 µM | > 50 µM | 47.2 µM |  |
| COc1ccc(/C=C\c2ccc3oc(=O)n(C)c3c2)cc1OC | > 50 µM | > 50 µM | 42.1 µM |  |
| COc1ccc(/C=C\c2cc(OC)c(OC)c(OC)c2)cc1N.Cl |  |  |  | Soluble |
